Laboratory results reported in ChEMBL document CHEMBL1141651, “Discovery of a potent, selective, and orally active proteasome inhibitor for the treatment of cancer” (J Med Chem, 2008).

What was measured:
[1] = Half life in Sprague-Dawley rat at 0.8 mg/kg, po; type: ADME, organism-based; set-up: dose 0.8 mg/kg, route oral; details: in vivo
Method in brief: (§1)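 Female Sprague–Dawley rats and CD-1 mice each received a single iv or oral (po) dose. Terminal half-life and systemic clearance were estimated from plasma exposure over time, alongside AUC0→∞, Vss and absolute oral bioavailability.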

[2] = Half life in CD1 mouse at 4 mg/kg, iv; type: ADME, organism-based; set-up: dose 4 mg/kg, route intravenous; details: in vivo; method in brief: as §1
[3] = Clearance in CD1 mouse at 4 mg/kg, iv; type: ADME, organism-based; set-up: dose 4 mg/kg, route intravenous; details: in vivo; method in brief: as §1
Caspase-7 (Homo sapiens) = Caspase-7 (Homo sapiens) (UniProt P55210); experiment: Inhibition of human caspase 7 at 10 uM
Sequence of Caspase-7 (Homo sapiens) (P55210 24-198 limits assumed): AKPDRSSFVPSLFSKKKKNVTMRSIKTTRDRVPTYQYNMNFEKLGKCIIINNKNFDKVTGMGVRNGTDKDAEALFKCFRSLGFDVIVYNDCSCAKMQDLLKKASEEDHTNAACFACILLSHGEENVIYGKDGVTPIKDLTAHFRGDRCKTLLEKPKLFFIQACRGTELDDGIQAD
Sequence of Caspase-7 (Homo sapiens) (P55210 207-303 limits assumed): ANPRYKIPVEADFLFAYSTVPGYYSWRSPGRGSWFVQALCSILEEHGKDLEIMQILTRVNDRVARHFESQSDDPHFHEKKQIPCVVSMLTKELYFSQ

Caspase-9 (Homo sapiens) = Caspase-9 (Homo sapiens) (UniProt P55211); experiment: Inhibition of human caspase 9 at 10 uM
Sequence of Caspase-9 (Homo sapiens) (P55211 1-315 limits assumed): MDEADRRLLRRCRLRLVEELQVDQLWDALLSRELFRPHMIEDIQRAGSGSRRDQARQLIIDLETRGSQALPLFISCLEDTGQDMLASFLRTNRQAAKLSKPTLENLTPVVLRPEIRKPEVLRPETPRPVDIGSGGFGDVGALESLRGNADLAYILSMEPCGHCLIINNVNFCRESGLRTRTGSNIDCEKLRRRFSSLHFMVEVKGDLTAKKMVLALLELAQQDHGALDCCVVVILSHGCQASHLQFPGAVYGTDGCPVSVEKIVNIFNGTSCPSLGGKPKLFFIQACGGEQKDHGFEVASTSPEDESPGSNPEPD
Sequence of Caspase-9 (Homo sapiens) (P55211 331-416 limits assumed): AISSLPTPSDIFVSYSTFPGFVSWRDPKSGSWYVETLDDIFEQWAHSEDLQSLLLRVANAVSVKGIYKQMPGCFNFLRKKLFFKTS

[4] = biological target: Endothelin-converting enzyme 1 (Homo sapiens) (UniProt P42892); experiment: Inhibition of human ECE1 at 10 uM
Sus scrofa = species: Sus scrofa; experiment: Inhibition of pig pepsin at 10 uM
[5] = Inhibition of chymotrypsin-like activity of human erythrocyte 20S proteasome
Method in brief: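 Isolated 20S proteasome purified from human erythrocytes was tested in a fluorimetric kinetic assay of chymotrypsin-like activity. Potency is reported as IC50.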

A2780 = experiment: Cytotoxicity against human A2780 cells; type: functional, cell-based
Method in brief: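 Antiproliferative activity was measured in A2780 ovarian carcinoma cells with a standard colorimetric assay of cell proliferation and viability. Results are expressed as IC50.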

Cytochrome P450 2C19 = Cytochrome P450 2C19 (Homo sapiens, UniProt P33261); experiment: Inhibition of human recombinant CYP2C19 upto 30 uM; type: ADME; details: recombinant enzyme
Method in brief: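 Recombinant human P-450 isoforms (1A2, 2C9, 2C19, 2D6) with fluorescent P-450 substrates; tested at concentrations up to 30 µM to gauge inhibition.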

Cytochrome P450 3A4 = Cytochrome P450 3A4 (Homo sapiens, UniProt P08684); experiment: Inhibition of human recombinant CYP3A4; type: ADME
[6] = biological target: Cathepsin B (Homo sapiens) (UniProt P07858); experiment: Inhibition of human cathepsin B at 10 uM
[7] = biological target: Dipeptidyl peptidase 1 (Bos taurus) (UniProt Q3ZCJ8); experiment: Inhibition of bovine cathepsin C at 10 uM
Sequence of Dipeptidyl peptidase 1 (Bos taurus) (Q3ZCJ8 25-134 limits assumed): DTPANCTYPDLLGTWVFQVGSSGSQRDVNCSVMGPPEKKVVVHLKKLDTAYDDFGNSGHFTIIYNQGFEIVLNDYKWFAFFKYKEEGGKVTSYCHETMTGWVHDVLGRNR
Sequence of Dipeptidyl peptidase 1 (Bos taurus) (Q3ZCJ8 231-394 limits assumed): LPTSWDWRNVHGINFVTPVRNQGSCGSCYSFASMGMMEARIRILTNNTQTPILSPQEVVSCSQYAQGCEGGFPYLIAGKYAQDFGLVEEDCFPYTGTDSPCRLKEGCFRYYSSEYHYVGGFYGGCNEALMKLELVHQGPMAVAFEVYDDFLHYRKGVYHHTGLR
Sequence of Dipeptidyl peptidase 1 (Bos taurus) (Q3ZCJ8 395-463 limits assumed): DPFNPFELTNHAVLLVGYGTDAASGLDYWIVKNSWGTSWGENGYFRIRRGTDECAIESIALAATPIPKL

[8] = biological target: Cathepsin G (Homo sapiens) (UniProt P08311); experiment: Inhibition of human cathepsin G at 10 uM
Sequence of Cathepsin G (Homo sapiens) (P08311 whole entry): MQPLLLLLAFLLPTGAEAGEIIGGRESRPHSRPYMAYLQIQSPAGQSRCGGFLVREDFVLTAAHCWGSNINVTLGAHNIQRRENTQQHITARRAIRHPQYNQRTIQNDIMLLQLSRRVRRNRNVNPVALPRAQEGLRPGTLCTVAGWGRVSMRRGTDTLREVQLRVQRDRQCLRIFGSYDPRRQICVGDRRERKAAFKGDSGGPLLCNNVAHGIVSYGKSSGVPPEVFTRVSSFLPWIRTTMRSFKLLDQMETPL

[9] = biological target: Procathepsin L (Homo sapiens) (UniProt P07711); experiment: Inhibition of human cathepsin L at 10 uM
Sequence of Procathepsin L (Homo sapiens) (P07711 114-333 limits assumed): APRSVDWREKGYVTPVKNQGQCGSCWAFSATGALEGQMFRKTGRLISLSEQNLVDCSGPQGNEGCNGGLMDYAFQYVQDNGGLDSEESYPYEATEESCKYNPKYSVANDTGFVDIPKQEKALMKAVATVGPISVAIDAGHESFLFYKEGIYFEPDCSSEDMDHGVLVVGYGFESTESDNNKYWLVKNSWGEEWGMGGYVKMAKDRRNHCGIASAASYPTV

[10] = biological target: Cathepsin S (Homo sapiens) (UniProt P25774); experiment: Inhibition of human cathepsin S at 10 uM
Sequence of Cathepsin S (Homo sapiens) (P25774 115-331 limits assumed): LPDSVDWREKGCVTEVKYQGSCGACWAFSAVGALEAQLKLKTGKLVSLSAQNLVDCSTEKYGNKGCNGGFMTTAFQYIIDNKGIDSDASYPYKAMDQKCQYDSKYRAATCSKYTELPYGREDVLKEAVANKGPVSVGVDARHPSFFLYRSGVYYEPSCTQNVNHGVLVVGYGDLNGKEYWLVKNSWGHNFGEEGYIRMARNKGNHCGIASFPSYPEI

Chymase = Chymase (Homo sapiens, UniProt P23946); experiment: Inhibition of human chymase
[11] = biological target: Coagulation factor X (Homo sapiens) (UniProt P00742); experiment: Inhibition of human factor 10a at 10 uM
Sequence of Coagulation factor X (Homo sapiens) (P00742 41-179 limits assumed): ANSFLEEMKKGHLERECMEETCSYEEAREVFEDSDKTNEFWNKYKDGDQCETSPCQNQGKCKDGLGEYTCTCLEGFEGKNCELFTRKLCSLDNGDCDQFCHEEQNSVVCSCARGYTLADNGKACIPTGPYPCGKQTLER
Sequence of Coagulation factor X (Homo sapiens) (P00742 235-488 limits assumed): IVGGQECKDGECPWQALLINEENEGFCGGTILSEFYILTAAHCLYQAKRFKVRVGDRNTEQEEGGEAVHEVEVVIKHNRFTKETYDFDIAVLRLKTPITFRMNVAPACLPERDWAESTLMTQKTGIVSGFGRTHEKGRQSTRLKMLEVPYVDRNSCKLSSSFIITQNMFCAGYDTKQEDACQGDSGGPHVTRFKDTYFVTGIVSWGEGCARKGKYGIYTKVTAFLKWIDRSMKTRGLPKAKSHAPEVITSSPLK

[12] = biological target: Protease (Human immunodeficiency virus 1) (UniProt Q9YQ12); experiment: Inhibition of HIV1 protease at 10 uM
Sequence of Protease (Human immunodeficiency virus 1) (Q9YQ12 as listed by the source): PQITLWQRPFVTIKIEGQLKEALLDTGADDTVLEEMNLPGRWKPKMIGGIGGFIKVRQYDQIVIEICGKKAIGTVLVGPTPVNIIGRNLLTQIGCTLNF

[13] = biological target: 72 kDa type IV collagenase (Homo sapiens) (UniProt P08253); experiment: Inhibition of human MMP2 at 10 uM
Sequence of 72 kDa type IV collagenase (Homo sapiens) (P08253 110-660 limits assumed): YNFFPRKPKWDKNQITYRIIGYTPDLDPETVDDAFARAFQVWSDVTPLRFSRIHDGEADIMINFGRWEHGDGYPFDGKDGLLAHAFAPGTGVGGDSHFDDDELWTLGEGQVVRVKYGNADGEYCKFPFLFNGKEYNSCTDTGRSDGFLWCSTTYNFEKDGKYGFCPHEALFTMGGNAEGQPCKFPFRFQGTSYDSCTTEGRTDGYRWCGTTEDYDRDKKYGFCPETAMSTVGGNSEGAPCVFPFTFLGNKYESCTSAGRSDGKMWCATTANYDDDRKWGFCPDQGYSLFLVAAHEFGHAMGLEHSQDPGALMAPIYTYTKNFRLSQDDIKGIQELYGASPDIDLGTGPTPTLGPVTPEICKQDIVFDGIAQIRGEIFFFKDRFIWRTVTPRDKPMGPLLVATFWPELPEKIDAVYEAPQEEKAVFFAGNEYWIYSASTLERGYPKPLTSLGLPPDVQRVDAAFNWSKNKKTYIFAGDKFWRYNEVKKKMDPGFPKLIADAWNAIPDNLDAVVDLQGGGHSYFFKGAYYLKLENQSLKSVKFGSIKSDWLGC

[14] = biological target: Stromelysin-1 (Homo sapiens) (UniProt P08254); experiment: Inhibition of human MMP3 at 10 uM
Sequence of Stromelysin-1 (Homo sapiens) (P08254 100-477 limits assumed): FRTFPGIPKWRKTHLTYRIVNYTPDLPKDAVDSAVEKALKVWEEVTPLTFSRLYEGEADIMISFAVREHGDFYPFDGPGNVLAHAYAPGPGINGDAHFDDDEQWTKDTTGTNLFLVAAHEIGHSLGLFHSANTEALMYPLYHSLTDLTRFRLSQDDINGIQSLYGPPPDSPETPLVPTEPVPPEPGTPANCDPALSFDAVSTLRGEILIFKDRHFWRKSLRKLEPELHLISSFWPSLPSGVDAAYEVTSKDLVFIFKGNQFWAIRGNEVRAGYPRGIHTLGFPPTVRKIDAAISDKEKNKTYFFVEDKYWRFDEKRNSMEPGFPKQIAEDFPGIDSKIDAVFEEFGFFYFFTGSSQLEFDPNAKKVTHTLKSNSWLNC

[15] = biological target: Macrophage metalloelastase (Homo sapiens) (UniProt P39900); experiment: Inhibition of human MMP12 at 10 uM
Sequence of Macrophage metalloelastase (Homo sapiens) (P39900 106-470 limits assumed): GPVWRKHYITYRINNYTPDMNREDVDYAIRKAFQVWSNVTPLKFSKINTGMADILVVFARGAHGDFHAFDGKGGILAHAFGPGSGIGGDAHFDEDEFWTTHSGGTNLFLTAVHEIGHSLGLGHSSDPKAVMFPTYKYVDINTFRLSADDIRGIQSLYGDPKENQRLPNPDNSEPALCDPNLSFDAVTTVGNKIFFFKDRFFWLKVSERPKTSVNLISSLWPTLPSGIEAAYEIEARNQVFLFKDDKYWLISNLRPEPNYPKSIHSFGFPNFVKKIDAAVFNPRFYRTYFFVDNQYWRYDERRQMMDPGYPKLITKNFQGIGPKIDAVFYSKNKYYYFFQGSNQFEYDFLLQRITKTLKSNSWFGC

Caspase-1 (Homo sapiens) = Caspase-1 (Homo sapiens) (UniProt P29466); experiment: Inhibition of human caspase 1 at 10 uM
Sequence of Caspase-1 (Homo sapiens) (P29466 120-297 limits assumed): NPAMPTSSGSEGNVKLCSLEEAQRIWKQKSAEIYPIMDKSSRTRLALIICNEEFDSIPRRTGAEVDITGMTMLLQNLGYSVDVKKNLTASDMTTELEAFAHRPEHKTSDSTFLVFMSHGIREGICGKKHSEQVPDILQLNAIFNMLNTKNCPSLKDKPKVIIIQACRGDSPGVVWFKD
Sequence of Caspase-1 (Homo sapiens) (P29466 317-404 limits assumed): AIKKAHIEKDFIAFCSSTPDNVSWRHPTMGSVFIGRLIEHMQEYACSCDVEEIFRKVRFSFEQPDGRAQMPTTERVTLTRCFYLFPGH

Caspase-3 (Homo sapiens) = Caspase-3 (Homo sapiens) (UniProt P42574); experiment: Inhibition of human caspase 3 at 10 uM
Renin (Homo sapiens) = Renin (Homo sapiens) (UniProt P00797); experiment: Inhibition of human renin at 10 uM
[16] = biological target: Tissue-type plasminogen activator (Homo sapiens) (UniProt P00750); experiment: Inhibition of human TPA at 10 uM
Sequence of Tissue-type plasminogen activator (Homo sapiens) (P00750 36-562 limits assumed): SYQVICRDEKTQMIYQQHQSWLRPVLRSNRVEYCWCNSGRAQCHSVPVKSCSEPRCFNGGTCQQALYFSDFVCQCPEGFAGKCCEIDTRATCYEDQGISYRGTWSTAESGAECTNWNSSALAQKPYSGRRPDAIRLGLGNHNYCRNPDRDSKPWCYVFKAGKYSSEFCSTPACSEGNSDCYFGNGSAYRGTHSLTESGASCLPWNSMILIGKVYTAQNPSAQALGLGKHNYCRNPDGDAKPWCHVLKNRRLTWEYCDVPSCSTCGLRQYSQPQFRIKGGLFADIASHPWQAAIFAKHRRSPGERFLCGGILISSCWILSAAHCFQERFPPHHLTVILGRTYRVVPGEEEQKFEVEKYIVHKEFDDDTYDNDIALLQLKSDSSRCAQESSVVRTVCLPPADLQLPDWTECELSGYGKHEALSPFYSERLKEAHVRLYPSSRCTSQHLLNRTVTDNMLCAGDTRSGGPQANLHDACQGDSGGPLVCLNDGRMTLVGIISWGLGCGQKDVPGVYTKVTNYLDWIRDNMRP

Homo sapiens = species: Homo sapiens; experiment: Inhibition of human tryptase at 10 uM
[17] = biological target: Neutrophil elastase (Homo sapiens) (UniProt P08246); experiment: Inhibition of human neutrophil elastase 2 at 10 uM
Sequence of Neutrophil elastase (Homo sapiens) (P08246 whole entry): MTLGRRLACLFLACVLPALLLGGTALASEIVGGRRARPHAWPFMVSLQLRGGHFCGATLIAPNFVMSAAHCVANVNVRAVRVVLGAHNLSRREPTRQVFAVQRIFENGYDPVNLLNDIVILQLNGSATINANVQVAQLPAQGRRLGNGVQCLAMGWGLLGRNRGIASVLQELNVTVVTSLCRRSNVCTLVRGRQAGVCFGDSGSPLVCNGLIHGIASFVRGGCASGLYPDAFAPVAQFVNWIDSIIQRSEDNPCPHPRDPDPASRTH

[18] = Protein binding in rat plasma; type: ADME, cell-free; details: read-out: PPB (converted)
[19] = Protein binding in dog plasma; type: ADME, cell-free, Canis lupus familiaris; details: read-out: PPB (converted)

- half-life [1]: 3.58 days
- half-life [2]: 900 min
- clearance [3]: 23.3 mL/min/kg
- inhibition (Caspase-7 (Homo sapiens)): 0%
- inhibition (Caspase-9 (Homo sapiens)): -1%
- inhibition [4]: 21%
- inhibition (Sus scrofa): -5%
- IC50 [5]: 3.8 nM
- Activity (Cytochrome P450 2C19): Not Active
- IC50 (Cytochrome P450 3A4): 3.5 µM
- inhibition [6]: 7%
- inhibition [7]: -8%
- inhibition [8]: 86%
- inhibition [9]: 27%
- inhibition [10]: 12%
- IC50 (Chymase): 3.53 µM
- inhibition [11]: -2%
- inhibition [12]: 1%
- inhibition [13]: -5%
- inhibition [14]: -3%
- inhibition [15]: 4%
- inhibition (Caspase-1 (Homo sapiens)): 1%
- inhibition (Caspase-3 (Homo sapiens)): 2%
- inhibition (Renin (Homo sapiens)): -3%
- inhibition [16]: 0%
- inhibition (Homo sapiens): -3%
- inhibition [17]: 72%
- fraction unbound [18]: 0.001
- fraction unbound [19]: 0.001
Compound: CC(C)C[C@H](NC(=O)[C@@H](NC(=O)c1cccc(-c2ccccc2)n1)[C@@H](C)O)B(O)O [DELANZOMIB]
- IC50 (A2780): 13.7 nM
